# ChEMBL document CHEMBL1124174, “Substituted benzamides. 1. Potential nondopaminergic antagonists of chemotherapy-induced nausea and emesis” (J Med Chem, 1988)
# Values joined by “and” are separate entries in the source; they are usually repeats but may differ in a detail not shown here. Equal values may be shown once.
# Experiments:
# [1] = target: D(2) dopamine receptor (Canis lupus familiaris) (UniProt Q9GJU1); assay: In vivo antagonism activity against dopamine D2 receptor was measured as emesis in dog when administered subcutaneously; assay type: functional, organism-based
# [2] = target: D(2) dopamine receptor (Rattus norvegicus) (UniProt P61169); assay: In vivo antagonism activity against D2 receptor was measured as stereotypy in rat when administered subcutaneously; assay type: functional, organism-based
# Summary of the method: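 Male Long Evans rats (275 g) were dosed sc in dilute aqueous HCl (pH 4.5-5.5) 30 min before apomorphine (1 mg/kg sc).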
# Mustela putorius furo [3] = assay: In vivo antagonism of cisplatin-induced emesis in ferret measured as emetic episodes, twice the dose of 3 mg/kg and in 3 ferrets; assay type: functional
# Summary of the method: (§1)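 Nonfasted castrated male Fitch ferrets (1–1.5 kg) had jugular catheters implanted ≥48 h earlier under anesthesia. Compounds or saline were given iv twice, 5 min before and 90 min after cisplatin (12 mg/kg iv; 12 mg/mL in warm 0.9% saline). Emesis was observed up to 4 h; events within 1 min counted as one episode. Results were given as mean emetic episodes and % protection versus a pooled historical/concurrent control. t test versus saline.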
# [4] = target: D(2) dopamine receptor (Rattus norvegicus) (UniProt P61169); assay: In vivo antagonistic activity against dopamine D2 receptor was measured as catalepsy in rat when administered subcutaneously; assay type: functional, organism-based
# Summary of the method: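 Male Long Evans rats (275 g) received graded sc doses in dilute aqueous HCl (pH 4.5-5.5). They were observed 180 min for catalepsy, scored when the animal stayed stationary ≥15 s on a four-cork template.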
# D(2) dopamine receptor = D(2) dopamine receptor (Rattus norvegicus, UniProt P61169); assay: In vitro antagonistic activity against Dopamine receptor D2 was evaluated for the inhibition of [3H]spiperone binding
# Summary of the method: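 Rat striatal membranes were prepared by differential centrifugation in 50 mM Tris pH 7.4 at 4 °C. Membrane protein (10 mg) was incubated 15 min at 37 °C with 0.1 nM [3H]spiperone and varying competitor concentrations. Buffer: 50 mM Tris HCl pH 7.5, 0.1% ascorbic acid, pargyline, 120 mM NaCl, 5 mM KCl, 2 mM CaCl2, 1 mM MgCl2. (+)-Butaclamol defined nonspecific binding. Bound ligand was collected by filtration and scintillation counted. IC50 by log-logit regression.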
# Mustela putorius furo [5] = assay: In vivo antagonism of cisplatin-induced emesis in ferret measured as percentage protection for twice the dose of 3 mg/kg and in 3 ferrets; assay type: functional; summary of the method: as §1
# Canis familiaris [6] = assay: In vivo antagonism of cisplatin-induced emesis in dog measured as emetic episodes, twice the dose of 3 mg/kg in 2 dogs; assay type: functional, Canis lupus familiaris
# Summary of the method: (§2)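 Nonfasted mature male or female beagles were dosed sc twice, 30 min before and 120 min after cisplatin (3 mg/kg iv; 3 mg/mL in warm 0.9% saline, used immediately). Emesis was observed up to 5 h; events within 2 min counted as one episode. Results were given as mean emetic episodes and % protection versus a dynamic control (historical and concurrent saline means pooled). t test versus saline.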
# Canis familiaris [7] = assay: In vivo antagonism of cisplatin-induced emesis in dog measured as percentage protection for twice the dose of 3 mg/kg in 2 dogs; assay type: functional, Canis lupus familiaris; summary of the method: as §2
# Canis familiaris [8] = assay: In vivo antagonism of cisplatin-induced emesis in dog measured as percentage protection for twice the dose of 6 mg/kg in 2 dogs; assay type: functional, Canis lupus familiaris; summary of the method: as §2
# Canis familiaris [9] = assay: In vivo antagonism of cisplatin-induced emesis in dog measured as emetic episodes, twice the dose of 6 mg/kg in 2 dogs; assay type: functional, Canis lupus familiaris; summary of the method: as §2
# Mustela putorius furo [10] = assay: In vivo antagonism of cisplatin-induced emesis in ferret measured as percentage protection for twice the dose of 0.3 mg/kg and in 3 ferrets; assay type: functional; summary of the method: as §1
# Canis familiaris [11] = assay: In vivo antagonism of cisplatin-induced emesis in dog measured as percentage protection for twice the dose of 1 mg/kg in 2 dogs; assay type: functional, Canis lupus familiaris; summary of the method: as §2
# Canis familiaris [12] = assay: In vivo antagonism of cisplatin-induced emesis in dog measured as emetic episodes, twice the dose of 1 mg/kg in 2 dogs; assay type: functional, Canis lupus familiaris; summary of the method: as §2
# Mustela putorius furo [13] = assay: In vivo antagonism of cisplatin-induced emesis in ferret measured as emetic episodes, twice the dose of 0.3 mg/kg and in 3 ferrets; assay type: functional; summary of the method: as §1
# Canis familiaris [14] = assay: In vivo antagonism of cisplatin-induced emesis in dog measured as emetic episodes, twice the dose of 0.3 mg/kg in 2 dogs; assay type: functional, Canis lupus familiaris; summary of the method: as §2
# Mustela putorius furo [15] = assay: In vivo antagonism of cisplatin-induced emesis in ferret measured as percentage protection for twice the dose of 1 mg/kg and in 3 ferrets; assay type: functional; summary of the method: as §1
# Mustela putorius furo [16] = assay: In vivo antagonism of cisplatin-induced emesis in ferret measured as emetic episodes, twice the dose of 1 mg/kg and in 3 ferrets; assay type: functional; summary of the method: as §1
# Canis familiaris [17] = assay: In vivo antagonism of cisplatin-induced emesis in dog measured as percentage protection for twice the dose of 0.3 mg/kg in 2 dogs; assay type: functional, Canis lupus familiaris; summary of the method: as §2
# Chain of D(2) dopamine receptor (P61169 whole entry): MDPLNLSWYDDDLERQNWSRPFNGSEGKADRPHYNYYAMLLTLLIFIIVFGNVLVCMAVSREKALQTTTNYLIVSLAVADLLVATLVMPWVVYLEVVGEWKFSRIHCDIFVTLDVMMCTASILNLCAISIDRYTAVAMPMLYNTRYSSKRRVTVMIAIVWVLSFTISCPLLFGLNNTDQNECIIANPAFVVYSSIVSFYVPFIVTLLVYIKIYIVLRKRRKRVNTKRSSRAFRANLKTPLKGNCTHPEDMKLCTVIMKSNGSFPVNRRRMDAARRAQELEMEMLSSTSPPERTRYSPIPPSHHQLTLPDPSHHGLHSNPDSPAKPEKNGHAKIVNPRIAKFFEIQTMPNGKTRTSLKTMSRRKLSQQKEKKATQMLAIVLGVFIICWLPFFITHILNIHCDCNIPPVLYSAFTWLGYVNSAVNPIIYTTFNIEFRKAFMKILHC
# Chain of D(2) dopamine receptor (Rattus norvegicus) (P61169 whole entry): as above
# Chain of D(2) dopamine receptor (Canis lupus familiaris) (Q9GJU1 whole entry): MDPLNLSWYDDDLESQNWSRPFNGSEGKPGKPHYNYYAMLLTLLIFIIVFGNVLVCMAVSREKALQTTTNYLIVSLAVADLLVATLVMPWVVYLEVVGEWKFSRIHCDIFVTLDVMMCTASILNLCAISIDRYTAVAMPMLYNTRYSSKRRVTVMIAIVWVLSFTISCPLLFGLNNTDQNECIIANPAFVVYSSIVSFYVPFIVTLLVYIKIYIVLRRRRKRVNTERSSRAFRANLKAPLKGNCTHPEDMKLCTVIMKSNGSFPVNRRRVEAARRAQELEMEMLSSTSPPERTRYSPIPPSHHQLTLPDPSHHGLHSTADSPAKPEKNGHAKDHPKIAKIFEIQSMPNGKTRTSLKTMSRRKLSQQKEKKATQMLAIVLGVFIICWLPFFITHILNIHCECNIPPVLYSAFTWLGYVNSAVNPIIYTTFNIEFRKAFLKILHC
SMILES,ED50 [1] [mg/kg],ED50 [2] [mg/kg],Emetic episodes (Mustela putorius furo [3]),ED50 [4] [mg/kg],IC50 (D(2) dopamine receptor) [nM],Protection (Mustela putorius furo [5]) [%],Protection (Mustela putorius furo [10]) [%],Protection (Canis familiaris [11]) [%],Emetic episodes (Canis familiaris [12]),Emetic episodes (Mustela putorius furo [13]),Emetic episodes (Canis familiaris [14]),Protection (Mustela putorius furo [15]) [%],Emetic episodes (Mustela putorius furo [16]),Protection (Canis familiaris [17]) [%],also measured
CCN(CC)CCNC(=O)c1cc(Cl)c(N)cc1OCC1COC(C)(C)O1 (stereo not given),> 3,> 40,2,> 40,> 1000,72,,,,,,,,,Emetic episodes (Canis familiaris [6]): 4; Protection (Canis familiaris [7]): 68%
CCN(CC)CCNC(=O)c1cc(Cl)c(N)cc1OC/C(C)=N/OC,,> 40,0.7,> 40,> 1000,90,,,,,,,,,Protection (Canis familiaris [8]): 71%; Emetic episodes (Canis familiaris [9]): 3.5
CCC(=O)COc1cc(N)c(Cl)cc1C(=O)NCCN(CC)CC,> 3,> 40,0.7,> 40,> 1000,90,0,100,0,7.3,3,,,,
C=CCOc1cc(N)c(Cl)cc1C(=O)NCCN(CC)CC,> 1,> 40,0.3,> 40,> 1000,95,30,72,3.5,4.7,,56,3,,Protection (Canis familiaris [8]): 90%; Emetic episodes (Canis familiaris [9]): 1
CCN(CC)CCN1C(=O)c2cc(Cl)c(N)cc2OC(C)=C1C,> 3,> 40,,> 40,> 1000,,,,,,7.5,,,37,Protection (Mustela putorius furo [10]; 0.3 mg/kg): 95% and 67%
CCN(CC)CCNC(=O)c1cc(Cl)c(N)cc1OC1CCCCC1=O (stereo not given),> 3,> 40,0,> 40,> 1000,100,62,100,0,2.7,1.5,,,88,
CCN(CC)CCNC(=O)c1cc(Cl)c(N)cc1OCC(C)=O,> 3,> 40,0.7,> 40,> 1000,90,44,92,1.5,4,5,38,4.5,60,Protection (Canis familiaris [8]): 96%; Emetic episodes (Canis familiaris [9]): 0.5
CCN(CC)CCNC(=O)c1cc(Cl)c(N)cc1OCC(=O)C(C)C,> 3,> 40,,> 40,> 1000,,,,,,3,44,4,44,
CCCOc1cc(N)c(Cl)cc1C(=O)NCCN(CC)CC,> 3,> 40,2,> 40,> 1000,70,,,,,,,,,Protection (Canis familiaris [8]): 40%; Emetic episodes (Canis familiaris [9]): 8
CCN(CC)CCNC(=O)c1cc(Cl)c(N)cc1OC1CCCC[C@H]1O (stereo not given in full),,> 40,2.7,> 40,> 1000,64,,100,0,,4.5,,,64,
CCCC(=O)COc1cc(N)c(Cl)cc1C(=O)NCCN(CC)CC,> 3,> 40,,> 40,> 1000,,,,,,2,90,0.7,84,
CCN(CC)CCNC(=O)c1cc(Cl)c(N)cc1OC1CCCC1=O (stereo not given),> 3,> 40,,> 40,> 1000,,,87,,,,21,5.7,,
CCN(CC)CCNC(=O)c1cc(Cl)c(N)cc1OC[C@@H](C)O (stereo in doubt; 8f),,,,,> 1000,,0,,,8,,,,,Protection (Canis familiaris [11]; 1 mg/kg): 100%; Emetic episodes (Canis familiaris [12]; 1 mg/kg): 0; Protection (Mustela putorius furo [15]; 1 mg/kg): 22%; Emetic episodes (Mustela putorius furo [16]; 1 mg/kg): 5.7; Emetic episodes (Canis familiaris [14]; 0.3 mg/kg): 2
"CCN(CC)CCNC(=O)c1cc(Cl)c(N)cc1OC(C)C(C)O (stereo in doubt; 8g,h)",,,,,> 1000,,,,,,,,,,Protection (Canis familiaris [17]; 0.3 mg/kg): 96%; Emetic episodes (Mustela putorius furo [3]; 3 mg/kg): 1.3; Protection (Mustela putorius furo [5]; 3 mg/kg): 80%; Protection (Mustela putorius furo [15]; 1 mg/kg): 75%; Emetic episodes (Mustela putorius furo [16]; 1 mg/kg): 1.7; Emetic episodes (Canis familiaris [14]; 0.3 mg/kg): 0.5
CCN(CC)CCNC(=O)c1cc(Cl)c(N)cc1OC(C)C(C)O (stereo in doubt; 8h),,,,,> 1000,,,75,3,,,,,,Protection (Canis familiaris [17]; 0.3 mg/kg): 60%; Emetic episodes (Mustela putorius furo [3]; 3 mg/kg): 0.3; Protection (Mustela putorius furo [10]; 0.3 mg/kg): 37%; Protection (Mustela putorius furo [5]; 3 mg/kg): 95%; Protection (Mustela putorius furo [15]; 1 mg/kg): 68%; Emetic episodes (Mustela putorius furo [16]; 1 mg/kg): 2.3; Emetic episodes (Mustela putorius furo [13]; 0.3 mg/kg): 4.7; Emetic episodes (Canis familiaris [14]; 0.3 mg/kg): 4.5
CCN(CC)CC/N=C(\NOC)c1cc(Cl)c(N)cc1OC,> 1,> 40,8.3,> 40,> 1000,0,,,,,,,,,Protection (Canis familiaris [8]): 34%; Emetic episodes (Canis familiaris [9]): 8.5
CCN(CC)CCNC(=O)c1cc(Cl)c(N)cc1OC1CCCC[C@@H]1OC (stereo not given in full),> 3,> 40,0.7,> 40,> 1000,91,42,15,10,4.3,,69,2.3,,
CCC(Oc1cc(N)c(Cl)cc1C(=O)NCCN(CC)CC)C(C)=O (stereo not given),> 3,> 40,,> 40,> 1000,,,96,0.5,,3,68,2.3,,
CCN(CC)CCNC(=O)c1cc(Cl)c(N)cc1OCc1ccccn1,> 3,> 40,1,> 40,> 1000,86,,,,,,67,2.3,,
CCN(CC)CCNC(=O)c1cc(Cl)c(N)cc1OC1CCCC[C@H]1OC (stereo not given in full),> 3,> 40,1.3,> 40,> 1000,82,77,100,0,3.7,3.5,49,1.7,70,
CCC(=O)C(C)Oc1cc(N)c(Cl)cc1C(=O)NCCN(CC)CC (stereo not given),> 3,> 40,,> 40,> 1000,,,,,,2,82,1.3,84,
CCN(CC)CCNC(=O)c1cc(Cl)c(N)cc1OCCC(C)O (stereo not given),> 3,> 40,,> 40,> 1000,,,,,,8,73,2,32,
CCN(CC)CCNC(=O)c1cc(Cl)c(N)cc1OCC(C)O (stereo not given),> 3,> 40,1,> 40,> 1000,86,,100,0,,3,36,4.5,68,
